Experimental findings from ChEMBL document CHEMBL4477254, “Synthesis and biological evaluation of some novel triazole hybrids of curcumin mimics and their selective anticancer activity against breast and prostate cancer cell lines” (Bioorg Med Chem Lett, 2016) are described below.

Activity calls are given as the source filed them. No cut-off for these calls is given here.

In data set [1] the test system is MCF7. Description: Cell cycle arrest in human MCF7 cells assessed as decrease in cells at G0/G1 phase after 24 hrs by propidium iodide staining based flow cytometry. The data set is classed as functional. Put shortly:
(§1)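 Cells treated 24 h with test compound, MCF-7 at various concentrations and PC-3 at various concentrations; cells harvested, stained with propidium iodide and acquired by flow cytometry for cell cycle phase distribution.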

Data set [2] relates to MCF7. Description: Cell cycle arrest in human MCF7 cells assessed as accumulation at G0/G1 phase at 3 uM after 24 hrs by propidium iodide staining based flow cytometry (reference value: 45.67%). Type of data set: functional. An outline of the steps: as §1
The subject of data set [3] is MCF7. Description: Cell cycle arrest in human MCF7 cells assessed as accumulation at S phase at 3 uM after 24 hrs by propidium iodide staining based flow cytometry (reference value: 34.03%). The data set is classed as functional. Put shortly: as §1
A general note: A flow cytometer gives signals particle by particle.

Data set [4] relates to MCF7. Description: Cell cycle arrest in human MCF7 cells assessed as accumulation at S phase at 6 uM after 24 hrs by propidium iodide staining based flow cytometry (reference value: 34.03%). Type of data set: functional. An outline of the steps: as §1
In data set [5] the test system is MCF7. Description: Cell cycle arrest in human MCF7 cells assessed as accumulation at G0/G1 phase at 9 uM after 24 hrs by propidium iodide staining based flow cytometry (reference value: 45.67%). The data set is classed as functional. Put shortly:
as §1

The test system of data set [6] is MCF7. Description: Cell cycle arrest in human MCF7 cells assessed as accumulation at S phase at 9 uM after 24 hrs by propidium iodide staining based flow cytometry (reference value: 34.03%). Type of data set: functional. Put shortly:
as §1

For data set [7], the system named is MCF7. Description: Induction of morphological changes in human MCF7 cells assessed as decrease in cell number at 1 to 6 uM after 24 hrs by phase contrast microscopy. The data set is classed as functional, cell-based. Put shortly: (§2)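 Cells were exposed to a range of concentrations for 24 h. Cell number and morphology, including detachment from the surface, were assessed by phase-contrast microscopy at 10X magnification.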

Data set [8] has as its system MCF7. Description: Induction of apoptosis in human MCF7 cells assessed as viable cells at 3 uM after 24 hrs by annexin V-FITC/propidium iodide staining based flow cytometry (reference value: 82.63%). As to conditions: MCF7, 24 h, read-out: Activity. The data set is classed as functional. Put shortly: (§3)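 Apoptosis by Annexin V-FITC/PI dual staining: MCF-7 cells treated 24 h at 3, 6 and 9 µM, then harvested, stained and acquired by flow cytometry; early apoptotic = AnnexinV+/PI−, live = AnnexinV−/PI−, necrotic = AnnexinV−/PI+.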

Data set [9] concerns MCF7. Description: Induction of apoptosis in human MCF7 cells assessed as late apoptotic cells at 3 uM after 24 hrs by annexin V-FITC/propidium iodide staining based flow cytometry (reference value: 5.25%). The data set is classed as functional. Put shortly:
as §3

For data set [10], the system named is MCF7. Description: Induction of apoptosis in human MCF7 cells assessed as viable cells at 9 uM after 24 hrs by annexin V-FITC/propidium iodide staining based flow cytometry (reference value: 82.63%). Type of data set: functional. As to conditions: MCF7, 24 h, read-out: Activity. Put shortly:
(§4)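 MCF-7 cells exposed to 3, 6 or 9 μM and PC-3 cells to 4.8 or 8.8 μM for 24 h, then harvested and dual-stained with Annexin V-FITC/PI and read by flow cytometry. Gates: live AnnexinV⁻/PI⁻, early apoptotic AnnexinV⁺/PI⁻, necrotic AnnexinV⁻/PI⁺.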

The test system of data set [11] is MCF7. Description: Induction of apoptosis in human MCF7 cells assessed as late apoptotic cells at 9 uM after 24 hrs by annexin V-FITC/propidium iodide staining based flow cytometry (reference value: 5.25%). Type of data set: functional. An outline of the steps: as §3
Data set [12] in a line: Drug metabolism in liver microsomes (unknown origin) assessed as compound remaining at 5 ug/ml after 5 mins in presence of NADPH by UPLC analysis. Type of data set: ADME, Microsome. As to conditions: read-out: Drug metabolism. Put shortly: (§5)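 Microsomal metabolic stability; percentage of compound remaining intact measured after 5 min incubation in presence of microsomes.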
In general terms: Liver microsomes are vesicles of endoplasmic reticulum, rich in cytochrome P450 enzymes.

A short description of data set [13]: Elimination rate constant in liver microsomes (unknown origin) at 5 ug/ml measured up to 60 mins by UPLC analysis. The data set is classed as ADME, Microsome.
Data set [14] has as its system PC-3. Description: Cell cycle arrest in human PC3 cells assessed as accumulation at G0/G1 phase at 4.8 uM after 24 hrs by propidium iodide staining based flow cytometry (reference value: 72.73%). Type of data set: functional. An outline of the steps:
as §1

In data set [15] the test system is PC-3. Description: Cell cycle arrest in human PC3 cells assessed as accumulation at G2/M phase at 4.8 uM after 24 hrs by propidium iodide staining based flow cytometry (reference value: 2.25%). The data set is classed as functional. Put shortly:
as §1

Data set [16] relates to PC-3. Description: Cell cycle arrest in human PC3 cells assessed as accumulation at G2/M phase at 8.8 uM after 24 hrs by propidium iodide staining based flow cytometry (reference value: 2.25%). Type of data set: functional. An outline of the steps:
as §1

Data set [17] has as its system PC-3. Description: Cell cycle arrest in human PC3 cells assessed as accumulation at S phase at 8.8 uM after 24 hrs by propidium iodide staining based flow cytometry (reference value: 25.01%). Type of data set: functional. An outline of the steps: as §1
In data set [18] the test system is PC-3. Description: Induction of morphological changes in human PC3 cells at 2.4 to 8.8 uM after 24 hrs by phase contrast microscopy. The data set is classed as functional, cell-based. Put shortly:
as §2

Data set [19] deals with PC-3. Description: Induction of apoptosis in human PC3 cells assessed as necrotic cells at 8.8 uM after 24 hrs by annexin V-FITC/propidium iodide staining based flow cytometry (reference value: 2.52%). Type of data set: functional. An outline of the steps:
as §4

The target of data set [20] is Serine/threonine-protein kinase AKT (Homo sapiens) (UniProt P31751+Q9Y243+P31749). Description: Inhibition of Akt phosphorylation at […] in human PC3 cells at 8.8 uM after 24 hrs by Western blot analysis. Type of data set: cell-based. An outline of the steps: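 Protein expression was analysed by Western blotting of cells harvested after 24 h compound treatment.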
Sequence of Serine/threonine-protein kinase AKT (Homo sapiens) (P31749 whole entry, looked up): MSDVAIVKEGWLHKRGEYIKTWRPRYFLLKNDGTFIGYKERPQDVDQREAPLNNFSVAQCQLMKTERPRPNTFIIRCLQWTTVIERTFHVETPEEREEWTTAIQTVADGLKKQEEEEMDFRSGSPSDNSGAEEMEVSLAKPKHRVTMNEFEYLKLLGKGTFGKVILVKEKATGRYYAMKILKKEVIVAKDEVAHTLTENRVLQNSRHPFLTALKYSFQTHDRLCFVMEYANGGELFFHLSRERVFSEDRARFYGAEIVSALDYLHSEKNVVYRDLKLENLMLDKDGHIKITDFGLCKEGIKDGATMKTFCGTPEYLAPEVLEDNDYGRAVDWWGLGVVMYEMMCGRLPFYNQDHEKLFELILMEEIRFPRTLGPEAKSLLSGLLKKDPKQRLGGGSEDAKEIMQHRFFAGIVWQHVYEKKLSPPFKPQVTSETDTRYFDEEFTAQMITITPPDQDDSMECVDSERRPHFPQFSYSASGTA
Sequence of Serine/threonine-protein kinase AKT (Homo sapiens) (P31751 whole entry, looked up): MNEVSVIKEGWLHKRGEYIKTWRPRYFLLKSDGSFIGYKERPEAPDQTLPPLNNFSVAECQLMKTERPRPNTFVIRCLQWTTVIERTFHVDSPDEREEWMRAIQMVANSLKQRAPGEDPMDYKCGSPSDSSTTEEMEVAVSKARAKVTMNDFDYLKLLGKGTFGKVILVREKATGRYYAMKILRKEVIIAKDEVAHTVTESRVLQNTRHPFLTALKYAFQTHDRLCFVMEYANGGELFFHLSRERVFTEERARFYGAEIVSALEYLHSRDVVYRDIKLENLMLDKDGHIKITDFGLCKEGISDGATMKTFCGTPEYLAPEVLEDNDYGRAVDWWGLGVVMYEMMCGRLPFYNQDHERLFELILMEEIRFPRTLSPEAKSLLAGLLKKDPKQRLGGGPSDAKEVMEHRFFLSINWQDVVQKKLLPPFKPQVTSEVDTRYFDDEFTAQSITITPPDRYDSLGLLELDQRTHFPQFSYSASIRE
Sequence of Serine/threonine-protein kinase AKT (Homo sapiens) (Q9Y243 whole entry, looked up): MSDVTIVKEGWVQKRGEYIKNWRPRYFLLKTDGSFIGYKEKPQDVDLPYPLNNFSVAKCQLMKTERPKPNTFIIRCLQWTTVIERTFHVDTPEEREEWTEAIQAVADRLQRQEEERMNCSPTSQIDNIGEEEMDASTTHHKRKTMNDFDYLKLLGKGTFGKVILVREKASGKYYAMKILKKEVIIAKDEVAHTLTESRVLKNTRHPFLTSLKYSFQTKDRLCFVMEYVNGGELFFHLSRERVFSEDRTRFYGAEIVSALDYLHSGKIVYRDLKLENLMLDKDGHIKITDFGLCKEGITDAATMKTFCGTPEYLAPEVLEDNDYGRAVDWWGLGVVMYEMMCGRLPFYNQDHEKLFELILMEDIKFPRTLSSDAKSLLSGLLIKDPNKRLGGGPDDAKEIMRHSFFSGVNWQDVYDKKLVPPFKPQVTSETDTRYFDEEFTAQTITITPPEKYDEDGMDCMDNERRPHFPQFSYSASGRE

Data set [21] can be described thus: Drug metabolism in liver microsomes (unknown origin) assessed as compound remaining at 8 ug/ml after 5 mins in presence of NADPH by UPLC analysis. The data set is classed as ADME, Microsome. Conditions: read-out: Drug metabolism. An outline of the steps:
as §5

As to `O=C1/C(=C/c2ccccc2F)CN(Cc2cn(Cc3ccc(F)cc3)nn2)C/C1=C\c1ccccc1F`, the Activity entry with MCF7 [1] was “Dose-dependent effect”; with MCF7 [2], 38.9%; with MCF7 [3], 36.03%; in the data set with MCF7 [4] it was 44.43%; in the data set on MCF7 [5] it was 2.22%; in the data set on MCF7 [6], 62.67%. For the same molecule, the Activity in the data set with MCF7 [9] was determined as 16.3%; with MCF7 [11], 19.59%. Besides, in the data set with MCF7 [7], the result was Active. Also, in the data set with MCF7 [8], the viability at 3 µM was determined as 52.4%. In addition, in the data set with MCF7 [10], the viability at 9 µM is 40.3%. In [12], the remaining at 5 min, 5 ug/ml was found to be 46%. In [13], this molecule gave a k el at 1 h, 5 ug/ml of 0.00147 s⁻¹.

`Cc1ccc(/C=C2\CN(Cc3cn(Cc4ccccc4F)nn3)C/C(=C\c3ccc(C)cc3)C2=O)cc1`: the Activity in the data set on PC-3 [14] turned out to be 70.62%; in the data set with PC-3 [15] it was 8.36%; in the data set on PC-3 [16] it was 8.9%; in the data set on PC-3 [17], 23.61%; with PC-3 [19], 0.75%. Besides, the result with PC-3 [18] was Active. For the same molecule, in data set [20], the inhibition (in general, how much of the control response was suppressed) is 100%. Further, the remaining at 5 min, 8 ug/ml in data set [21] was 66%.
